Experiments:
Nitric oxide synthase 3 = biological target: T1, Nitric oxide synthase 3 (Homo sapiens, UniProt P29474); experiment: Inhibitory activity evaluated from soluble cell extract of human endothelia constitutive enzyme (Endothelial nitric oxide synthase) and partially purified by DEAE-sepharose chromatography
T1 sequence (P29474 whole entry): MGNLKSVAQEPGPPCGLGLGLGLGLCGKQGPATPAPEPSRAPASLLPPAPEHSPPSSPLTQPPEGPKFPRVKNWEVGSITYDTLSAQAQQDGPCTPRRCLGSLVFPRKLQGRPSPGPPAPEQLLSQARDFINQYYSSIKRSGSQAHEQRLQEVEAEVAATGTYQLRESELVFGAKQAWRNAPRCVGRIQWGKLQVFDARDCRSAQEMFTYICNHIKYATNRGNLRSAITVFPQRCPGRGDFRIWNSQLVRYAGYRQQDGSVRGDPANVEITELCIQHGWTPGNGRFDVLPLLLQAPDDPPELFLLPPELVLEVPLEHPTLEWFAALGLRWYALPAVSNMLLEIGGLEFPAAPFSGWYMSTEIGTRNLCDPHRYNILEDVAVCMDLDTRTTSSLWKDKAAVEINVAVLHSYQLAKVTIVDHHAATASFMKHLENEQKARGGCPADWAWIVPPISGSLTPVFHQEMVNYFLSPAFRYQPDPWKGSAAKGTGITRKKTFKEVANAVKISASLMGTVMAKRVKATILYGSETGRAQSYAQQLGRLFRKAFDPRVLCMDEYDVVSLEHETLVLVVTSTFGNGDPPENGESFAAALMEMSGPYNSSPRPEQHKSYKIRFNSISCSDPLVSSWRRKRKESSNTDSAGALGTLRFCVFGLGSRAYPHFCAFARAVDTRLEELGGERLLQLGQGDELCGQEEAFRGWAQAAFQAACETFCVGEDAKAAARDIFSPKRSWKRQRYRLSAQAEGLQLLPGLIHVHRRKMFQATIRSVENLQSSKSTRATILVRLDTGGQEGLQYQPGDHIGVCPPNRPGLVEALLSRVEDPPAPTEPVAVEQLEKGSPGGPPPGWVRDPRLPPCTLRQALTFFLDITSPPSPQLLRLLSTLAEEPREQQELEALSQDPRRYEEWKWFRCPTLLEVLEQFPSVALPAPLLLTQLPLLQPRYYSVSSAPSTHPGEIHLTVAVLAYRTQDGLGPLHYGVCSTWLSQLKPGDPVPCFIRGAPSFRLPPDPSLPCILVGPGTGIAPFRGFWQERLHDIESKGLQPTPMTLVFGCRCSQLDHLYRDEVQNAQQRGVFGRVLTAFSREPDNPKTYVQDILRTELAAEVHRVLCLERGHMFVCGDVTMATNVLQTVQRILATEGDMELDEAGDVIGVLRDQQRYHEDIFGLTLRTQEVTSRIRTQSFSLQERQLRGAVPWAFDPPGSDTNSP
Method in brief: (§1)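 Recombinant human iNOS, eNOS or nNOS expressed in Sf9 cells (baculovirus). L-[3H]arginine to [3H]citrulline conversion in Tris pH 7.6 with BSA, DTT, CaCl2, FAD, tetrahydrobiopterin, NADPH and 30 μM final L-arginine. Calmodulin at 40 nM final for eNOS and nNOS only. 15 min at 37 °C, stopped with EGTA/HEPES pH 5.5, Dowex separation, scintillation counting. At least duplicate.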

[1] = biological target: Nitric oxide synthase, inducible (Homo sapiens, UniProt P35228); experiment: Inhibitory activity evaluated for soluble cell extract of human Inducible nitric oxide synthase and partially purified by DEAE-sepharose chromatography; method in brief: as §1
Nitric oxide synthase 1 [2] = biological target: T2, Nitric oxide synthase 1 (Homo sapiens, UniProt P29475); experiment: Inhibitory activity evaluated from soluble cell extract of Neuronal nitric oxide synthase and partially purified by DEAE-sepharose chromatography
[3] = biological target: T3, Nitric oxide synthase, inducible (Mus musculus, UniProt P29477); experiment: The ability of compound to inhibit mouse Inducible nitric oxide synthase in LPS stimulated mouse RAW cells was determined; type: cell-based
T3 sequence (P29477 whole entry): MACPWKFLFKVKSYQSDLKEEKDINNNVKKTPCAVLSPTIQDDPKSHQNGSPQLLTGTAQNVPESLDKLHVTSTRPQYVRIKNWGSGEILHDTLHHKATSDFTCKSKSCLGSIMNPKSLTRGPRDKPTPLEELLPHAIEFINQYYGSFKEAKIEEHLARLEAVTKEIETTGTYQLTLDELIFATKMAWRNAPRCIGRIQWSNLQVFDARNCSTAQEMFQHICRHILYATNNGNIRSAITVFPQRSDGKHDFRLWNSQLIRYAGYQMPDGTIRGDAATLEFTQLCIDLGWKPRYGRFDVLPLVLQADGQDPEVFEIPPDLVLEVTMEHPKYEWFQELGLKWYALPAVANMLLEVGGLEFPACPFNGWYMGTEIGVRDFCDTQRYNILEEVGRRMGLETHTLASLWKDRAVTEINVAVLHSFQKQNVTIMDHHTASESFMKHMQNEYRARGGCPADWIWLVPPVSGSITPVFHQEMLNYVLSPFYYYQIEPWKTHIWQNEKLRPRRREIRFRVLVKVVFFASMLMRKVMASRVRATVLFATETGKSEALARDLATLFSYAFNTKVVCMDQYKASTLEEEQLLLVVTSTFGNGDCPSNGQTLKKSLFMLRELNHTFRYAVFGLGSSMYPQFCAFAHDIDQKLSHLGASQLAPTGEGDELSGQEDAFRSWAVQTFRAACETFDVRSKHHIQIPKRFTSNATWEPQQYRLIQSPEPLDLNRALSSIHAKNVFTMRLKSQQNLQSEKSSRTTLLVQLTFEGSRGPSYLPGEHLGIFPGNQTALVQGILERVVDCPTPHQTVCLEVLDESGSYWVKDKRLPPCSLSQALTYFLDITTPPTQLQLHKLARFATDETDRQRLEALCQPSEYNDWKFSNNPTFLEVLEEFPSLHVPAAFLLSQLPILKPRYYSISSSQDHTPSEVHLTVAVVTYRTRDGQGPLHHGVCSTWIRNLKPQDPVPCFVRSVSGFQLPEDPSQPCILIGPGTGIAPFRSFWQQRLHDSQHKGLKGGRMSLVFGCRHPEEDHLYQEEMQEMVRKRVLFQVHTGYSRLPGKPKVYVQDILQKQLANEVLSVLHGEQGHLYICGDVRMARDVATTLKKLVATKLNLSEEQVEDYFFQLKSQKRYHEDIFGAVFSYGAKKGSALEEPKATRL
Method in brief: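 RAW 264.7 cells plated at 2×10^5/well and induced 17 h with 10 μg/mL LPS (E. coli O111:B4). Washed, preincubated 1 h on ice in Krebs Ringer/HEPES pH 7.5 with glucose, 30 μM L-arginine and five inhibitor concentrations, then 2 h at 37 °C. Nitrite measured fluorometrically.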

Nitric oxide synthase 1 [4] = biological target: T2, Nitric oxide synthase 1; experiment: Inhibitory activity evaluated from soluble cell extract of human nNeuronal nitric oxide synthase and partially purified by DEAE-sepharose chromatography; method in brief: as §1
[5] = biological target: Nitric oxide synthase, inducible (Rattus norvegicus) (UniProt Q06518); experiment: The ability of compounds to inhibit Inducible nitric oxide synthase in LPS-treated male Lewis rats at 10 mg/kg dose; type: organism-based; parameters: dose 10 mg/kg
Method in brief: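 Rats dosed 10 mg/kg orally by gavage 1 h before LPS (10 mg/kg ip). Blood taken 5 h after LPS; plasma filtered through a 10 000 MW cutoff filter, and nitrite/nitrate measured fluorometrically. Percent inhibition calculated relative to rats given LPS alone.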

Nitric oxide synthase 1 [6] = biological target: T2, Nitric oxide synthase 1; experiment: Inhibitory activity evaluated from soluble cell extract of human Neuronal nitric oxide synthase and partially purified by DEAE-sepharose chromatography; method in brief: as §1

Nitric oxide synthase, inducible (Rattus norvegicus), sequence (Q06518 whole entry): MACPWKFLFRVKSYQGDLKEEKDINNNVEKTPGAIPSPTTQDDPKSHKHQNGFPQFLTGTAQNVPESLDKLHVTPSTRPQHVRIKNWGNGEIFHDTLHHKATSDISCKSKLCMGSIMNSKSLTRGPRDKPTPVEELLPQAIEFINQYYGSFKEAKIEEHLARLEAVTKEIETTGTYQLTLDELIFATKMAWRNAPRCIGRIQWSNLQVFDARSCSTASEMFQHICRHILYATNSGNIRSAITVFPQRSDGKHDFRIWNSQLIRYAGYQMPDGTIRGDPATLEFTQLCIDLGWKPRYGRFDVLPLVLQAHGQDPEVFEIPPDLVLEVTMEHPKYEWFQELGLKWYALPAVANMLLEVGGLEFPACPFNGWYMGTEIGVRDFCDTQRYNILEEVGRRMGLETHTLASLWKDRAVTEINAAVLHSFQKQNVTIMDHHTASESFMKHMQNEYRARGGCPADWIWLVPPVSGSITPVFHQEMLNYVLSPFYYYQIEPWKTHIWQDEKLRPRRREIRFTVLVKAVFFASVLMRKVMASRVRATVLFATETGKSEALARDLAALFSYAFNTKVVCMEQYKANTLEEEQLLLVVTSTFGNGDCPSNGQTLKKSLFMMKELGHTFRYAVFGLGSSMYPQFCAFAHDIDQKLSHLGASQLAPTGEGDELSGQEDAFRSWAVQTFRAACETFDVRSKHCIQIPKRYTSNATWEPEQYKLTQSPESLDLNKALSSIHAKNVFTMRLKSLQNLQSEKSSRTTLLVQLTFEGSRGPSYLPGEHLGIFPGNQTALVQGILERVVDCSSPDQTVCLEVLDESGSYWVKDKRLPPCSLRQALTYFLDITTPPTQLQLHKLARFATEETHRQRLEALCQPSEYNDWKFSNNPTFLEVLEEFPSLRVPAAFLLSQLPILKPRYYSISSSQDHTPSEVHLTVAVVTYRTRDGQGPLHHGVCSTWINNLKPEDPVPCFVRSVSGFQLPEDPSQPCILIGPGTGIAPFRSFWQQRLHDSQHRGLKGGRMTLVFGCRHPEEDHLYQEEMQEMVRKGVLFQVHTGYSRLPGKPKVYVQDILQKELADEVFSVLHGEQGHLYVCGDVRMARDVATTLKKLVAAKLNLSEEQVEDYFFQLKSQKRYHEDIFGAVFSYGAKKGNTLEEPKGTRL
T2 sequence (P29475 whole entry): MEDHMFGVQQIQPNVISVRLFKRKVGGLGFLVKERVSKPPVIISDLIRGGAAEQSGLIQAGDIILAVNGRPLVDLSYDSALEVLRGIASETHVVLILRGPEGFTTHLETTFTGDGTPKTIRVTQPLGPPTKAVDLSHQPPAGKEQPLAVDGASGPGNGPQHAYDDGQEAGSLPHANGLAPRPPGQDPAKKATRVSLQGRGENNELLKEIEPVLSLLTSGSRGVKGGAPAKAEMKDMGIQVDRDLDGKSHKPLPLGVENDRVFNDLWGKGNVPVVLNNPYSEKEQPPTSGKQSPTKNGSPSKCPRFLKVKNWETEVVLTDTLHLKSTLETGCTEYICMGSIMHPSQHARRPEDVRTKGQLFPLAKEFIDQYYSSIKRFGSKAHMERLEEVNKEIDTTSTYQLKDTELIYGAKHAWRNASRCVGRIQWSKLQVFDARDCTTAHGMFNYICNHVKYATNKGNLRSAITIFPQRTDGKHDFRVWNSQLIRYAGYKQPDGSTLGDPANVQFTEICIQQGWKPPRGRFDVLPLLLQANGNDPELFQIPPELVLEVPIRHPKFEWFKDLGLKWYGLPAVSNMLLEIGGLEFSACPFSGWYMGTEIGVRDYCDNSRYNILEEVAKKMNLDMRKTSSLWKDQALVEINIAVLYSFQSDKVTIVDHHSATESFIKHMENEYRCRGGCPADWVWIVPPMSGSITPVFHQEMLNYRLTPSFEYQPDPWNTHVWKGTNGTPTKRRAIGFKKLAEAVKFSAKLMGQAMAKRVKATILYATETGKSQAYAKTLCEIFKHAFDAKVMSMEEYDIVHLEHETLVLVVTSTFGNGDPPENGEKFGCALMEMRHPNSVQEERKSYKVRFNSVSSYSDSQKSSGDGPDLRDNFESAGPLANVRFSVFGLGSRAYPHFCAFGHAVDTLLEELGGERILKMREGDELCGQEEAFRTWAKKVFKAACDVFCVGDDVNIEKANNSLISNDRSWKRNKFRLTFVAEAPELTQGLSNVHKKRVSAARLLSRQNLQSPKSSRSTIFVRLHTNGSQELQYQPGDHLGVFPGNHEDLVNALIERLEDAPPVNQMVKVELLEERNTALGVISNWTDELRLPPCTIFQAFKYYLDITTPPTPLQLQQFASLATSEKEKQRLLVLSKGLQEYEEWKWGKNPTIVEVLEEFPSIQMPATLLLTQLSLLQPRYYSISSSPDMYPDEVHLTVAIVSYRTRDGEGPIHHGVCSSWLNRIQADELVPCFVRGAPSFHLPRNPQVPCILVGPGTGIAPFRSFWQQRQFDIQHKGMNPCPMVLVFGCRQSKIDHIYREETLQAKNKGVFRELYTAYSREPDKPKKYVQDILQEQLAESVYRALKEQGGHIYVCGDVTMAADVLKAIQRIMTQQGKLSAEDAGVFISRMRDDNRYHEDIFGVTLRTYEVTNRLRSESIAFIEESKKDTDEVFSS
Nitric oxide synthase, inducible (Homo sapiens, UniProt P35228), sequence (P35228 whole entry): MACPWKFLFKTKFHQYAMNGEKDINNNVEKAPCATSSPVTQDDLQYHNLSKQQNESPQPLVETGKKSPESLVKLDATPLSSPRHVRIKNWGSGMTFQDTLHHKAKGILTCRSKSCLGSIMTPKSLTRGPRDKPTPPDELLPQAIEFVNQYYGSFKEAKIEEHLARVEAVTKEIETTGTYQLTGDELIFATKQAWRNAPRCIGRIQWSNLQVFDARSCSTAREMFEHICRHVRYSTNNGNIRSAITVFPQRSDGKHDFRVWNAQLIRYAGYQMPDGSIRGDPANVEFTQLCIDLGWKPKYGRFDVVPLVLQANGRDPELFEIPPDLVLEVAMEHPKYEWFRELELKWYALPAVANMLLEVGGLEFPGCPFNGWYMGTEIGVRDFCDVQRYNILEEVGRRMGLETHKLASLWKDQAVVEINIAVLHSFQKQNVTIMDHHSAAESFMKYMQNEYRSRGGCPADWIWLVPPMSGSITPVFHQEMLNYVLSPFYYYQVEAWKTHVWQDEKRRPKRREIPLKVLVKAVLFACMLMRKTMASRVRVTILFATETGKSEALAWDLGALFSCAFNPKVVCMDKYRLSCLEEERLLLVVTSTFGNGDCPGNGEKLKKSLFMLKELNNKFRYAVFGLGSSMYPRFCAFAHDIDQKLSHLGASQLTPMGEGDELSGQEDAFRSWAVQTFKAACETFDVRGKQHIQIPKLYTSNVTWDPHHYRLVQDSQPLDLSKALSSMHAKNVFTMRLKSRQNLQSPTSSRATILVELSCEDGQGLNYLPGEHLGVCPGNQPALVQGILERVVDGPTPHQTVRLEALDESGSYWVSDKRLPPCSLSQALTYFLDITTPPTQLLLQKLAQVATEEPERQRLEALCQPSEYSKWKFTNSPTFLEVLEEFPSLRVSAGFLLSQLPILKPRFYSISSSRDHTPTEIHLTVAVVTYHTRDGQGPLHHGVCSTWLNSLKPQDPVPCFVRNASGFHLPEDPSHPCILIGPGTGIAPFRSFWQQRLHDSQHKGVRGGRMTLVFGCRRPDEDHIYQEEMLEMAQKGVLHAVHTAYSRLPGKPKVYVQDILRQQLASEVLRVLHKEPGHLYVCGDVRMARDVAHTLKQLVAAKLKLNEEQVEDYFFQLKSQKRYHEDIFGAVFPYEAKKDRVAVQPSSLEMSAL

| SMILES | IC50 (Nitric oxide synthase 3) [µM] | IC50 [1] [µM] | IC50 (Nitric oxide synthase 1 [2]) [µM] | IC50 [3] [µM] | IC50 (Nitric oxide synthase 1 [4]) [µM] | inhibition [5] [%] | IC50 (Nitric oxide synthase 1 [6]) [µM] |
| --- | --- | --- | --- | --- | --- | --- | --- |
| C=CCC1CCCCN=C1N (configuration not stated) | 380 | 5.8 | 16 | 19 |  |  |  |
| C[C@@H]1CCCC(N)=NC1 | 39 |  |  |  | 3.8 |  |  |
| NC1=NCCCCC1 | 15 | 2.1 |  | 54 |  |  |  |
| CCCCC1CCCCC(N)=N1 (configuration not stated) | 103 | 0.5 |  | 1.6 | 0.85 | 60 |  |
| CCC1CCCCN=C1N (configuration not stated) | 38 |  | 2.4 |  |  |  |  |
| CC1CCN=C(N)CC1 (configuration not stated) | 39 | 5.8 | 11 | 24 |  |  |  |
| CCC(CC)CC1CCCCC(N)=N1 (configuration not stated) | 660 | 2.1 |  | 3.3 |  |  | 5.4 |
| C=CCC1CCCCC(N)=N1 (configuration not stated) | 21 |  |  |  |  | 80 |  |
| NC1=NC(c2ccccc2)CCCC1 (configuration not stated) | 215 | 14 |  | 31 |  |  | 6.6 |
| CCCC1CCCCC(N)=N1 (configuration not stated) | 9.5 |  |  |  |  | 85 |  |
